Measurements: ChEMBL document CHEMBL4257584, “Sterol 14α-Demethylase Structure-Based Optimization of Drug Candidates for Human Infections with the Protozoan Trypanosomatidae” (J Med Chem, 2018)
Activity calls are given as the source filed them. The rule behind the calls is not given here.

Key:
[1] = Lipophilicity, log P of the compound; type: physicochemical; conditions: octanol/water
[2] = Half life in human liver microsomes at 1 uM preincubated for 5 mins followed by NADPH addition and measured by LC/MS/MS analysis; type: ADME, microsome; conditions: microsomes, 1 µM
[3] = Intrinsic clearance in human liver microsomes at 1 uM preincubated for 5 mins followed by NADPH addition and measured after 45 mins by LC/MS/MS analysis; type: ADME, microsome; conditions: read-out: CLH
[4] = Hepatic clearance in human liver microsomes at 1 uM preincubated for 5 mins followed by NADPH addition and measured after 45 mins by LC/MS/MS analysis; type: ADME, microsome
[5] = Intrinsic clearance in Sprague-Dawley rat liver microsomes at 1 uM preincubated for 5 mins followed by NADPH addition and measured after 45 mins by LC/MS/MS analysis; type: ADME, microsome; conditions: read-out: CLH
[6] = Hepatic clearance in Sprague-Dawley rat liver microsomes at 1 uM preincubated for 5 mins followed by NADPH addition and measured after 45 mins by LC/MS/MS analysis; type: ADME, microsome
Outline: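 Pooled liver microsomes at 0.5 mg/mL: human (mixed gender), male Sprague-Dawley rat, or male CD-1 mouse, with test compound at 1 μM, triplicate. In vitro t1/2 is scaled to CLint (45 mg microsomes/g liver; 45 g liver/kg scaling factor). CLhep uses well-stirred model with hepatic blood flow 21 (human), 70 (rat), 90 (mouse) mL/min/kg.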

[7] = Half life in Sprague-Dawley rat liver microsomes at 1 uM preincubated for 5 mins followed by NADPH addition and measured by LC/MS/MS analysis; type: ADME, microsome; conditions: microsomes, 1 µM
[8] = Intrinsic clearance in CD1 mouse liver microsomes at 1 uM preincubated for 5 mins followed by NADPH addition and measured after 45 mins by LC/MS/MS analysis; type: ADME, microsome; conditions: read-out: CLH
[9] = Hepatic clearance in CD1 mouse liver microsomes at 1 uM preincubated for 5 mins followed by NADPH addition and measured after 45 mins by LC/MS/MS analysis; type: ADME, microsome
[10] = Half life in CD1 mouse liver microsomes at 1 uM preincubated for 5 mins followed by NADPH addition and measured by LC/MS/MS analysis; type: ADME, microsome; conditions: mouse, microsomes, 1 µM
[11] = Maximum plasma concentration in BALB/c mouse at 25 mg/kg, po via gavage by […]; type: ADME, organism-based; parameters: dose 25 mg/kg, route oral
Outline: (§1)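 Single oral gavage dose of 25 mg/kg in BALB/c mice; blood sampled at 1, 2, 4, 6, 10, 16, 24 h. Plasma is diluted in PBS with ketoconazole internal standard, extracted with 80% acetonitrile, dried and redissolved. Analysed by reversed-phase HPLC with UV at 291/250 nm, 0.1 μM detection limit. Lifetime is time until undetectable.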

[12] = Drug uptake in BALB/c mouse heart at 25 mg/kg, po via gavage measured after 4 hrs post dose by […]; type: ADME, organism-based; conditions: read-out: Drug uptake
Outline: (§2)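 BALB/c mice get a single oral gavage dose of 25 mg/kg; tissues are collected 4 h post-dose. About 100 mg tissue is diluted 5-fold in PBS and homogenized. Homogenate is extracted as for plasma (ketoconazole internal standard, acetonitrile extraction) and quantified by HPLC-UV at 291 nm, 0.1 μM detection limit, n=2.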

[13] = Drug uptake in BALB/c mouse lungs at 25 mg/kg, po via gavage measured after 4 hrs post dose by […]; type: ADME, organism-based, Lung; conditions: read-out: Drug uptake; outline: as §2
[14] = Drug uptake in BALB/c mouse spleen at 25 mg/kg, po via gavage measured after 4 hrs post dose by […]; type: ADME, organism-based; conditions: read-out: Drug uptake; outline: as §2
[15] = Drug uptake in BALB/c mouse blood at 25 mg/kg, po via gavage measured after 4 hrs post dose by […]; type: ADME, organism-based; conditions: read-out: Drug uptake; outline: as §2
[16] = Drug uptake in BALB/c mouse brain at 25 mg/kg, po via gavage measured after 4 hrs post dose by […]; type: ADME, organism-based; conditions: read-out: Drug uptake; outline: as §2
[17] = Drug uptake in BALB/c mouse liver at 25 mg/kg, po via gavage measured after 4 hrs post dose by […]; type: ADME, organism-based; conditions: read-out: Drug uptake; outline: as §2
[18] = target: Sterol 14-alpha demethylase (Trypanosoma cruzi (strain CL Brener), UniProt Q7Z1V1); experiment: Binding affinity to Trypanosoma cruzi Y CYP51A expressed in Escherichia coli
Chain of Sterol 14-alpha demethylase (Q7Z1V1 whole entry): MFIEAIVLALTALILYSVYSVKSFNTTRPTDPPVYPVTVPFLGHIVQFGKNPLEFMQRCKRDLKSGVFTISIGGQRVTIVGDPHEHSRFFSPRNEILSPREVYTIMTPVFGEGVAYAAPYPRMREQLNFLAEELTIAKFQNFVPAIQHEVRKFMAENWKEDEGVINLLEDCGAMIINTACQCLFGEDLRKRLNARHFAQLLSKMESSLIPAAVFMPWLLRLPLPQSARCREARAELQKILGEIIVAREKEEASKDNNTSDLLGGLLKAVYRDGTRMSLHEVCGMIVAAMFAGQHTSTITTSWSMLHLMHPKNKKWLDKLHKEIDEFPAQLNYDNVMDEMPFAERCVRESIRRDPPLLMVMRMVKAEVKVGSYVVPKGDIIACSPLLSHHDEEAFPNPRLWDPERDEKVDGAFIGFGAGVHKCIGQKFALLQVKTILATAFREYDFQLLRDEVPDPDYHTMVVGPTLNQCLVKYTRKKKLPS
Outline: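 Recombinant CYP51A from Y strain T. cruzi, expressed in E. coli and purified, titrated spectrally at 0.5 μM P450 in 5 cm path cuvettes with ligand over 0.1–1 μM. Type of absorbance change in difference spectra Δ(A430-A411) plotted against ligand concentration. Apparent Kd obtained by fitting to the Morrison quadratic tight-binding equation by nonlinear regression.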

[19] = target: Putative lanosterol 14-alpha-demethylase (Leishmania infantum, UniProt A2TEF2); experiment: Binding affinity to Leishmania infantum CYP51 expressed in Escherichia coli
Chain of Putative lanosterol 14-alpha-demethylase (A2TEF2 whole entry): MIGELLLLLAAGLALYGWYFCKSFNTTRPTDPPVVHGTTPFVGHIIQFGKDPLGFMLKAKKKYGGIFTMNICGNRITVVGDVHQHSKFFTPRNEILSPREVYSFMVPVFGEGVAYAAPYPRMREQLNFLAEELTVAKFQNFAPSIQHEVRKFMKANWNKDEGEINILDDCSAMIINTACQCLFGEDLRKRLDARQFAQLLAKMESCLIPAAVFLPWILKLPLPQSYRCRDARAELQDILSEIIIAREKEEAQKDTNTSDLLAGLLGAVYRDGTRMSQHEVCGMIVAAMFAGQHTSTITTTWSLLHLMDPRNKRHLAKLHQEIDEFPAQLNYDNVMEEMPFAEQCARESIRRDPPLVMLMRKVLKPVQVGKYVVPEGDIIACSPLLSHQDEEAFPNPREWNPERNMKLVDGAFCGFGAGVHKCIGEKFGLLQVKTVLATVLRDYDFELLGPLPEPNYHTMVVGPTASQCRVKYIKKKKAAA
Outline: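 Purified E. coli-expressed L. infantum CYP51 at 0.5 μM is titrated with ligand at 0.1–1 μM in 5 cm path cuvettes. Difference-spectrum absorbance change Δ(A430−A411) is plotted against ligand concentration. Apparent Kd comes from a Morrison (quadratic) tight-binding fit by nonlinear regression.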

Trypanosoma cruzi [20] = experiment: Antiparasitic activity against GFP-expressing Trypanosoma cruzi Tulahuen amastigote formss infected in cardiomyocytes assessed as reduction in rate of parasite multiplication within infected cardiomyocytes measured at 72 hrs post infection by fluorescence microscopy; type: functional, organism-based
Outline: (§3)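 GFP-expressing trypomastigotes (Tulahuen or Y strain) infect cardiomyocyte monolayers at 10 parasites per cell, in DMEM + 10% FBS. Unbound parasites are washed off. At 24 h of infection, inhibitors at 0.5–25 nM in DMSO/DMEM are added and cultured 48 h. Read-out is at 72 h post-infection as GFP fluorescence (RFU) after PBS wash; microscopy uses paraformaldehyde fixation, DAPI and phalloidin stain. Triplicate.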

Trypanosoma cruzi [21] = experiment: Antiparasitic activity against GFP-expressing Trypanosoma cruzi Y amastigote formss infected in cardiomyocytes assessed as reduction in rate of parasite multiplication within infected cardiomyocytes measured at 72 hrs post infection by fluorescence microscopy; type: functional, organism-based; outline: as §3
[22] = Plasma concentration in BALB/c mouse assessed as time until the compound becomes undetectable at 25 mg/kg, po via gavage […]; type: ADME, organism-based; conditions: in vivo; outline: as §1
[23] = target: Lanosterol 14-alpha-demethylase (Trypanosoma brucei brucei (strain 927/4 GUTat10.1)) (UniProt Q385E8); experiment: Inhibition of Trypanosoma brucei […] CYP51 expressed in Escherichia coli using [3-3H]-obtusifoliol as substrate after 60 mins by LC-MS analysis
Chain of Lanosterol 14-alpha-demethylase (Trypanosoma brucei brucei (strain 927/4 GUTat10.1)) (Q385E8 1-481): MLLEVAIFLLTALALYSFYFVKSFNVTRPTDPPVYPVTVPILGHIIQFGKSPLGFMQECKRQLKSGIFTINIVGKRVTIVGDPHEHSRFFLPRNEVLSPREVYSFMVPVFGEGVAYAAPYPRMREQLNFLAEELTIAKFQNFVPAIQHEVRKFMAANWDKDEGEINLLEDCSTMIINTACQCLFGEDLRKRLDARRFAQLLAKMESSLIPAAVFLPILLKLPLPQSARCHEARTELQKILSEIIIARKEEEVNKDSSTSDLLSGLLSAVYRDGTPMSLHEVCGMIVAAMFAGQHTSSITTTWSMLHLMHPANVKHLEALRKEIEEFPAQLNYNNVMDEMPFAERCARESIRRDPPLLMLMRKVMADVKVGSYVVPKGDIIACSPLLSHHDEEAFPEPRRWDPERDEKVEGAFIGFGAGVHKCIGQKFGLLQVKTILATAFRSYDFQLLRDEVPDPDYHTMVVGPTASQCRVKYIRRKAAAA
Outline: (§4)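 Reconstituted reaction: 1 μM purified CYP51, 2 μM T. brucei NADPH-P450 reductase, 100 μM dilauroylphosphatidylcholine, isocitrate dehydrogenase/isocitrate regeneration, 50 mM K phosphate pH 7.2, 10% glycerol. [3-3H]sterol substrate at 50 μM final (eburicol for T. cruzi; obtusifoliol for T. brucei and L. infantum) with inhibitor at 1.1 μM final. Preincubate 60 s at 37 °C, start with 100 μM NADPH, run 60 min, EtOAc extraction. Gives % inhibition of 14α-demethylation, triplicate, mean ± SD.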

[24] = target: Sterol 14-alpha demethylase (Trypanosoma cruzi (strain CL Brener)) (UniProt Q7Z1V1); experiment: Inhibition of Trypanosoma cruzi Y CYP51 expressed in Escherichia coli using [3-3H]-eburicol as substrate after 60 mins by LC-MS analysis; outline: as §4
Chain of Sterol 14-alpha demethylase (Trypanosoma cruzi (strain CL Brener)) (Q7Z1V1 whole entry, looked up): as the sequence (Q7Z1V1 whole entry) above

[25] = target: Putative lanosterol 14-alpha-demethylase (Leishmania infantum) (UniProt A2TEF2); experiment: Inhibition of Leishmania infantum CYP51 expressed in Escherichia coli using [3-3H]-obtusifoliol as substrate after 60 mins by LC-MS analysis; outline: as §4
Chain of Putative lanosterol 14-alpha-demethylase (Leishmania infantum) (A2TEF2 1-480): as the sequence (A2TEF2 whole entry) above

| SMILES | logP [1] | t1/2 [2] [min] | CLint scaled at 1 µM [3] [mL/min/kg] | CLhep predicted at 1 µM [4] [mL/min/kg] | CLint scaled at 1 µM [5] [mL/min/kg] | CLhep predicted at 1 µM [6] [mL/min/kg] | t1/2 [7] [min] | CLint scaled at 1 µM [8] [mL/min/kg] | CLhep predicted at 1 µM [9] [mL/min/kg] | t1/2 [10] [min] | Cmax [11] [µM] | concentration at 4 h [12] [µM] | concentration at 4 h [13] [µM] | concentration at 4 h [14] [µM] | concentration at 4 h [15] [µM] | concentration at 4 h [16] [µM] | concentration at 4 h [17] [µM] | Time [22] [h] | further results |
| --- | --- | --- | --- | --- | --- | --- | --- | --- | --- | --- | --- | --- | --- | --- | --- | --- | --- | --- | --- |
| O=C(N[C@@H](Cn1ccnc1)c1cnc(-c2ccc(F)cc2)cc1Cl)c1ccc(-c2nnc(-c3ccccc3)o2)cc1 | 4.93 | – | – | – | – | – | – | – | – | – | – | – | – | – | – | – | – | – | – |
| O=C(N[C@@H](Cn1ccnc1)c1ccc(-c2ccc(F)cc2)cc1F)c1ccc(-c2nnc(-c3ccccc3)o2)cc1 | 5.44 | 42 | 29.9 | 12.3 | 17.7 | 14.2 | 158 | 145 | 55.6 | 38 | 24 | 16 | 74 | 21 | 22 | 1 | 34 | – | Kd [18]: 6.8 nM; Kd [19]: 8.4 nM; EC50 (Trypanosoma cruzi [20]): 1 nM; EC50 (Trypanosoma cruzi [21]): 1.5 nM |
| O=C(N[C@@H](Cn1ccnc1)c1ccc(-c2ccc(F)cc2)cc1Cl)c1ccc(-c2nnc(-c3ccccc3)o2)cc1 | – | 90 | 13.9 | 8.35 | 35.5 | 23.6 | 79 | 59.8 | 35.9 | 91 | 13 | 3 | 18 | 6 | 12 | 0.2 | 20 | 16 | – |
| [2H]c1c([2H])c([2H])c(-c2ccc([C@H](Cn3ccnc3)NC(=O)c3ccc(-c4nnc(-c5ccccc5)o4)cc3)c(Cl)c2)c([2H])c1[2H] | – | 58 | 21.2 | 10.6 | 131 | 45.6 | 22 | 220 | 63.9 | 25 | 15 | 3 | 26 | 3 | 4 | 0.2 | 17 | < 16 | – |
| O=C(N[C@@H](Cn1ccnc1)c1ccc(Cl)cc1Cl)c1ccc(-c2nnc(-c3ccccc3)o2)cc1 | – | – | – | – | – | – | – | – | – | – | – | – | – | – | – | – | – | – | Kd [18]: 8.3 nM; Kd [19]: 2 nM; EC50 (Trypanosoma cruzi [20]): 1.3 nM; EC50 (Trypanosoma cruzi [21]): 4 nM |

Second part, led by results:

| logP [1] | t1/2 [2] [min] | CLint scaled at 1 µM [3] [mL/min/kg] | CLhep predicted at 1 µM [4] [mL/min/kg] | CLint scaled at 1 µM [5] [mL/min/kg] | CLhep predicted at 1 µM [6] [mL/min/kg] | t1/2 [7] [min] | CLint scaled at 1 µM [8] [mL/min/kg] | CLhep predicted at 1 µM [9] [mL/min/kg] | t1/2 [10] [min] | Cmax [11] [µM] | concentration at 4 h [12] [µM] | concentration at 4 h [13] [µM] | concentration at 4 h [14] [µM] | concentration at 4 h [15] [µM] | concentration at 4 h [16] [µM] | concentration at 4 h [17] [µM] | Time [22] [h] | SMILES | further results |
| --- | --- | --- | --- | --- | --- | --- | --- | --- | --- | --- | --- | --- | --- | --- | --- | --- | --- | --- | --- |
| – | – | – | – | – | – | 48 | – | – | – | 7 | 6 | 38 | 6 | 3 | 0.15 | 32 | 6 | O=C(N[C@@H](Cn1ccnc1)c1ccc(Cl)cc1Cl)c1ccc(-c2nnc(-c3ccc(OCC(F)(F)F)cc3F)o2)cc1 | inhibition [23]: Active; inhibition [24]: Active; inhibition [25]: Active |
| 4.93 | 56 | 22.3 | 10.8 | 29.7 | 20.8 | 95 | 105 | 48.4 | 52 | 5 | 0.1 | 0.6 | 2 | 1 | 0.1 | 3 | 10 | O=C(N[C@@H](Cn1ccnc1)c1ccc(-c2ccc(F)cc2)cc1Cl)c1ccc(-c2nnc(-c3ccccn3)o2)cc1 | – |
